Source: ChEMBL document CHEMBL1121744, “Synthesis and antihypertensive activity of a series of 8-substituted 1-oxa-3,8-diazaspiro[4.5]decan-2-ones” (J Med Chem, 1981)

Tests used:
Rattus norvegicus [1] = assay: Antihypertensive activity as percentage fall in systolic blood pressure in spontaneously hypertensive rats after a period of 1 hr for a dose of 50 mg/kg; format: functional, Artery
Method in brief: (§1)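 Male Okamoto-Aoki SHR, trained, in groups of four matched for mean systolic pressure; one group per run received water vehicle. Oral dosing in water (0.1 mL per 10 g) on two consecutive mornings. After the day-2 dose, rats were restrained at 30.0 ± 1.0 °C. Systolic pressure was read by tail cuff (inflated to 300 mmHg, first pulse) at 1–4 h. % fall is versus the untreated control group, by 1-tail t test (p ≤ 0.05).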

Canis familiaris [2] = assay: Percent inhibition of the pressor responses to 1 ug/kg iv Epinephrine in pentobarbital-anesthetized dogs for a dose of 1 mg/kg; format: functional; conditions: Canis lupus familiaris
Method in brief: (§2)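 Pentobarbital-anesthetized dogs (35 mg/kg iv) with femoral arterial pressure recording. Epinephrine (1 μg/kg), norepinephrine (0.75 μg/kg) and phenylephrine (7.5 μg/kg) iv challenges were given about every 10 min before and after rising iv test doses, which were spaced 90 min apart. Value is % inhibition of the pressor response.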

Canis familiaris [3] = assay: Change in mean arterial pressure in anesthetized dogs for a dose of 1 mg/kg; format: functional, Canis lupus familiaris, Artery
Method in brief: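 Dogs anesthetized with sodium pentobarbital (35 mg/kg iv), femoral artery cannulated for pressure, ECG-triggered heart rate, femoral vein for dosing. Rising iv doses were given 90 min apart, and each dose is the full dose, not cumulative. Value is the maximal mean arterial pressure change 10–15 min after each dose, two dogs per compound, ±3 mmHg. Saline served as control.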

[4] = molecular target: T1, Adrenergic receptor alpha-1 (Rattus norvegicus, UniProt P15823+P23944+P43140); assay: Antagonistic potency of compound for Alpha-1 adrenergic receptor; format: functional
T1 sequence (P15823 whole entry): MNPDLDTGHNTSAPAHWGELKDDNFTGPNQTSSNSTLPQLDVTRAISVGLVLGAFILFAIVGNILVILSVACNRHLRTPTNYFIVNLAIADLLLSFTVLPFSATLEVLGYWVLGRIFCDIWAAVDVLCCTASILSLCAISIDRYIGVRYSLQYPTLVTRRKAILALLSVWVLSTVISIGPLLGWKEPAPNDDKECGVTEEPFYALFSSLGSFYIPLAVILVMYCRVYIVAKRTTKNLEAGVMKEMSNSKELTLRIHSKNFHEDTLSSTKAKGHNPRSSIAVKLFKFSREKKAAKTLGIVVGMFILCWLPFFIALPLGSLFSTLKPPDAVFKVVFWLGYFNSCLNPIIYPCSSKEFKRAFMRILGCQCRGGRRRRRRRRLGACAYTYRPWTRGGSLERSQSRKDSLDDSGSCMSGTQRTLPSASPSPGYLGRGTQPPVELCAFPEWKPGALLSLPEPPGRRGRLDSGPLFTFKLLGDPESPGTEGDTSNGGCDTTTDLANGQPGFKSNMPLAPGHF
T1 sequence (P23944 whole entry): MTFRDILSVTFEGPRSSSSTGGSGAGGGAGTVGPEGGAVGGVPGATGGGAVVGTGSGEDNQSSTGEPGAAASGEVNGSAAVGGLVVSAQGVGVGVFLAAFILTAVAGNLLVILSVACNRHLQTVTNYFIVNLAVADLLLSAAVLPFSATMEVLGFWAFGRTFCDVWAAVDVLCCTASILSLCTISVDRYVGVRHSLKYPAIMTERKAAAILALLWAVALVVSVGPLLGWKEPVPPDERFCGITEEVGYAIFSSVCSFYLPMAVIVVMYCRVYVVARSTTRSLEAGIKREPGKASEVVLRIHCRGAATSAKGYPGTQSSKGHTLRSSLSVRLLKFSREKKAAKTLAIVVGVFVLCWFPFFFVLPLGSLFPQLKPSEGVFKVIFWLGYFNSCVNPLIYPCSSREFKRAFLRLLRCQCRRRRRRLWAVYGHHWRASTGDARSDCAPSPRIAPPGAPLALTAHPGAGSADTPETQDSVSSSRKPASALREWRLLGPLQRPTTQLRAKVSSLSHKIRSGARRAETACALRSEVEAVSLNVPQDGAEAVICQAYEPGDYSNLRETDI
T1 sequence (P43140 whole entry): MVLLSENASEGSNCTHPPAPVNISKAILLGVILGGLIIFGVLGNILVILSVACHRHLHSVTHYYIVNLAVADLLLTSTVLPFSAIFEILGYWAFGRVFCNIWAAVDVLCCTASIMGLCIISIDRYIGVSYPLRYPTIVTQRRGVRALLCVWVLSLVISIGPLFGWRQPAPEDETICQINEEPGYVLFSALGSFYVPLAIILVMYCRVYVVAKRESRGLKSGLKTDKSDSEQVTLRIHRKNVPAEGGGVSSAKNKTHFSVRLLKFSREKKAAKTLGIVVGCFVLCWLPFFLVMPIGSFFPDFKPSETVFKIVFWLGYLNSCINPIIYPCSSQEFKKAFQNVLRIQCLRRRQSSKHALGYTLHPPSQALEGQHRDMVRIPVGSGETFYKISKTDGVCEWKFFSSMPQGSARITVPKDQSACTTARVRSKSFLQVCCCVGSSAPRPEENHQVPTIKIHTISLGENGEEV

Rattus norvegicus [5] = assay: Percentage fall in systolic blood pressure in spontaneously hypertensive rats after 2 hr following 50 mg/kg p.o.; format: functional, Artery; conditions: route oral; method in brief: as §1
[6] = Distribution coefficient between 1-Octanol and phosphate buffer at pH7.4; format: physicochemical; conditions: 1-octanol/phosphate buffer, pH 7.4
Method in brief: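 Octanol/buffer distribution measured at pH 7.4 in phosphate with sodium chloride. Either HPLC (0.004 M) or shake flask.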

Canis familiaris [7] = assay: Percent inhibition of the pressor responses to 7.5 ug/kg iv phenylephrine in pentobarbital-anesthetized dogs for a dose of 1 mg/kg; format: functional; conditions: Canis lupus familiaris; method in brief: as §2
Rattus norvegicus [8] = assay: Percentage fall in systolic blood pressure in spontaneously hypertensive rats after 3 h following 50 mg/kg p.o.; format: functional, Artery; conditions: route oral; method in brief: as §1
Canis familiaris [9] = assay: Percent inhibition of the pressor responses to 7.5 ug/kg iv phenylephrine in pentobarbital-anesthetized dogs for a dose of 0.1 mg/kg; format: functional; conditions: Canis lupus familiaris; method in brief: as §2

CN1CC2(CCN(CC(O)C3COc4ccccc4O3)CC2)OC1=O (stereo not drawn)
Decrease in blood pressure (Rattus norvegicus [1]): 28%
inhibition in vivo at 1 mg/kg (Canis familiaris [2]): > 100%
MAP (Canis familiaris [3]): -13 mmHg
pA2 [4]: 4.5
Decrease in blood pressure (Rattus norvegicus [5]): 31%
logD [6]: 1.43
inhibition in vivo at 1 mg/kg (Canis familiaris [7]): 44%
Decrease in blood pressure (Rattus norvegicus [8]): 14%
inhibition in vivo at 0.1 mg/kg (Canis familiaris [9]): 0%

O=C1NCC2(CCN(CCc3c[nH]c4ccccc34)CC2)O1
Decrease in blood pressure (Rattus norvegicus [1]): 16%
inhibition in vivo at 1 mg/kg (Canis familiaris [2]): > 100%
MAP (Canis familiaris [3]): -11 mmHg
pA2 [4]: 5.5
Decrease in blood pressure (Rattus norvegicus [5]): 10%
logD [6]: 1.45
inhibition in vivo at 1 mg/kg (Canis familiaris [7]): 84%
Decrease in blood pressure (Rattus norvegicus [8]): 7%
inhibition in vivo at 0.1 mg/kg (Canis familiaris [9]): 17%
